Laboratory results: ChEMBL document CHEMBL4689842, “EUbOPEN Chemogenomics Library wave 1” (2021)

Tests used:
Format in all cases: toxicity, cell-based
[1] = test system: U2OS; experiment: Multiplex assay against U2OS; conditions: human
In short: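 Per cents of healthy-nucleus cells form the tubulin, mitochondrial-mass and membrane-permeability phenotype values. Live cells were stained at seeding with Hoechst33342, BioTracker Green Microtubule Cytoskeleton Dye, MitoTracker Red and Annexin V Alexa Fluor 680. After compound addition they were imaged on a CQ1 microscope at 37°C and 5% CO2, and CellPathfinder machine-learning gating split them into Hoechst high-intensity objects or normal cells, normal cells into healthy, pyknosed or fragmented nuclei, and pyknosed cells into mitotic or apoptotic.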

[2] = test system: HEK-293T; experiment: Incucyte cell viability with HEK293T; conditions: human, 10 µM, compound concentration 10 uM; note: filed as whole numbers so only -1 and 0 and 1 occur
[3] = test system: Fibroblast; experiment: Incucyte cell viability with human fibroblast; conditions: 10 µM, compound concentration 10 uM; note: filed as whole numbers so only -1 and 0 and 1 occur
[4] = test system: U2OS; experiment: Incucyte cell viability with U2OS; conditions: human, 10 µM, compound concentration 10 uM; note: filed as whole numbers so only -1 and 0 and 1 occur
[5] = 12 h, 1 µM, compound concentration 1 uM, replicate 1
[6] = 12 h, 1 µM, compound concentration 1 uM, replicate 2
[7] = 12 h, 10 µM, compound concentration 10 uM, replicate 1
[8] = 12 h, 10 µM, compound concentration 10 uM, replicate 2
[9] = 24 h, 1 µM, compound concentration 1 uM, replicate 1
[10] = 24 h, 1 µM, compound concentration 1 uM, replicate 2
[11] = 24 h, 10 µM, compound concentration 10 uM, replicate 1
[12] = 24 h, 10 µM, compound concentration 10 uM, replicate 2
[13] = 6 h, replicate number 1, timepoint 6 hours
[14] = 12 h, replicate number 1, timepoint 12 hours
[15] = 18 h, replicate number 1, timepoint 18 hours
[16] = 24 h, replicate number 1, timepoint 24 hours
[17] = 0 h, replicate number 1, timepoint 0 hours

CC(C)(C)c1cnc(CSc2cnc(NC(=O)C3CCNCC3)s2)o1 [BMS-387032]
Population Apoptotic (%) [1, 5]: 26% | Population Fragmented Nuclei (%) [1, 5]: 13% | Population Healthy Nuclei (%) [1, 5]: 69% | Population Hoechst High Intensity Objects (%) [1, 5]: 4% | Population Membrane Permeable-Phenotype (%) [1, 5]: 15% | Population Mitochondria Different-Phenotype (%) [1, 5]: 17% | Population Mitotic Cells (%) [1, 5]: 73% | Population Normal (%) [1, 5]: 95% | Population Pyknosed Nuclei (%) [1, 5]: 16% | Population Tubulin-Different-Phenotype (%) [1, 5]: 39% | Total Cell Count [1, 5]: 140 | Population Apoptotic (%) [1, 6]: 14% | Population Fragmented Nuclei (%) [1, 6]: 11% | Population Healthy Nuclei (%) [1, 6]: 80% | Population Hoechst High Intensity Objects (%) [1, 6]: 15% | Population Membrane Permeable-Phenotype (%) [1, 6]: 21% | Population Mitochondria Different-Phenotype (%) [1, 6]: 31% | Population Mitotic Cells (%) [1, 6]: 85% | Population Normal (%) [1, 6]: 84% | Population Pyknosed Nuclei (%) [1, 6]: 7% | Population Tubulin-Different-Phenotype (%) [1, 6]: 37% | Total Cell Count [1, 6]: 143 | Population Apoptotic (%) [1, 7]: 40% | Population Fragmented Nuclei (%) [1, 7]: 18% | Population Healthy Nuclei (%) [1, 7]: 61% | Population Hoechst High Intensity Objects (%) [1, 7]: 3% | Population Membrane Permeable-Phenotype (%) [1, 7]: 22% | Population Mitochondria Different-Phenotype (%) [1, 7]: 26% | Population Mitotic Cells (%) [1, 7]: 60% | Population Normal (%) [1, 7]: 96% | Population Pyknosed Nuclei (%) [1, 7]: 19% | Population Tubulin-Different-Phenotype (%) [1, 7]: 31% | Total Cell Count [1, 7]: 144 | Population Apoptotic (%) [1, 8]: 18% | Population Fragmented Nuclei (%) [1, 8]: 19% | Population Healthy Nuclei (%) [1, 8]: 63% | Population Hoechst High Intensity Objects (%) [1, 8]: 13% | Population Membrane Permeable-Phenotype (%) [1, 8]: 10% | Population Mitochondria Different-Phenotype (%) [1, 8]: 47% | Population Mitotic Cells (%) [1, 8]: 81% | Population Normal (%) [1, 8]: 86% | Population Pyknosed Nuclei (%) [1, 8]: 17% | Population Tubulin-Different-Phenotype (%) [1, 8]: 25% | Total Cell Count [1, 8]: 109 | Population Apoptotic (%) [1, 9]: 82% | Population Fragmented Nuclei (%) [1, 9]: 13% | Population Healthy Nuclei (%) [1, 9]: 75% | Population Hoechst High Intensity Objects (%) [1, 9]: 5% | Population Membrane Permeable-Phenotype (%) [1, 9]: 23% | Population Mitochondria Different-Phenotype (%) [1, 9]: 34% | Population Mitotic Cells (%) [1, 9]: 17% | Population Normal (%) [1, 9]: 94% | Population Pyknosed Nuclei (%) [1, 9]: 10% | Population Tubulin-Different-Phenotype (%) [1, 9]: 38% | Total Cell Count [1, 9]: 200 | Population Apoptotic (%) [1, 10]: 55% | Population Fragmented Nuclei (%) [1, 10]: 11% | Population Healthy Nuclei (%) [1, 10]: 80% | Population Hoechst High Intensity Objects (%) [1, 10]: 8% | Population Membrane Permeable-Phenotype (%) [1, 10]: 22% | Population Mitochondria Different-Phenotype (%) [1, 10]: 36% | Population Mitotic Cells (%) [1, 10]: 44% | Population Normal (%) [1, 10]: 91% | Population Pyknosed Nuclei (%) [1, 10]: 8% | Population Tubulin-Different-Phenotype (%) [1, 10]: 36% | Total Cell Count [1, 10]: 166 | Population Apoptotic (%) [1, 11]: 64% | Population Fragmented Nuclei (%) [1, 11]: 22% | Population Healthy Nuclei (%) [1, 11]: 45% | Population Hoechst High Intensity Objects (%) [1, 11]: 9% | Population Membrane Permeable-Phenotype (%) [1, 11]: 29% | Population Mitochondria Different-Phenotype (%) [1, 11]: 43% | Population Mitotic Cells (%) [1, 11]: 35% | Population Normal (%) [1, 11]: 90% | Population Pyknosed Nuclei (%) [1, 11]: 32% | Population Tubulin-Different-Phenotype (%) [1, 11]: 41% | Total Cell Count [1, 11]: 174 | Population Apoptotic (%) [1, 12]: 78% | Population Fragmented Nuclei (%) [1, 12]: 12% | Population Healthy Nuclei (%) [1, 12]: 52% | Population Hoechst High Intensity Objects (%) [1, 12]: 17% | Population Membrane Permeable-Phenotype (%) [1, 12]: 24% | Population Mitochondria Different-Phenotype (%) [1, 12]: 41% | Population Mitotic Cells (%) [1, 12]: 21% | Population Normal (%) [1, 12]: 82% | Population Pyknosed Nuclei (%) [1, 12]: 34% | Population Tubulin-Different-Phenotype (%) [1, 12]: 27% | Total Cell Count [1, 12]: 118 | Growth Rate [2, 13]: 0 | Growth Rate [2, 14]: 0 | Growth Rate [2, 15]: 0 | Growth Rate [2, 16]: 0 | Growth Rate [3, 17]: 0 | Growth Rate [3, 13]: 0 | Growth Rate [3, 14]: 0 | Growth Rate [3, 15]: 0 | Growth Rate [3, 16]: 0 | Growth Rate [4, 17]: 0 | Growth Rate [4, 13]: 1 | Growth Rate ([4]; 6 h, replicate number 2, timepoint 6 hours): 0 | Growth Rate [4, 14]: 0 | Growth Rate [4, 15]: 0 | Growth Rate [4, 16]: 0
